Measurements pooled from the literature.
Compare with care: the assays were run in different laboratories.
Target: Serine/threonine-protein kinase 16 (STK16, Homo sapiens, UniProt O75716)

| SMILES | assay | setting | measurement | value |
| --- | --- | --- | --- | --- |
| Cn1cncc1C1=CN(c2ncnc3[nH]cnc23)CCS1 | enzyme activity, inhibitor, radiometric | 50 nM | inhibition | 22% |
| Cn1cc(Cl)c2c(Oc3c(F)cc(Nc4cc(Cl)nc(N)n4)cc3F)ccnc21 | cell-free assay, competition with immobilised ligand | 0.1 µM | remaining binding | 100% |
| FC(F)(F)Oc1cccc(-c2cnc3ccc(-c4ccncc4)nn23)c1 | enzyme activity, inhibitor, radiometric | 5 µM | activity vs control | 118% |
| N#CCCc1ccc2c(c1)-c1[nH]c3ccc([N+](=O)[O-])cc3c1CC(=O)N2 | cell-free assay | 0.5 µM | remaining signal | 87% |
| CN1CC(Oc2cnc(C#N)cc2-c2ccn3nc(NC(=O)C4CC4)cc3c2)C1 | enzyme activity, inhibitor | 1 µM | inhibition | 10% |
| CNC(=O)c1cc(Oc2ccc(NC(=O)Nc3ccc(Cl)c(C(F)(F)F)c3)cc2)ccn1 | cell-free assay | 0.5 µM | remaining signal | 105% |
| COc1cc(Nc2cnc(C#N)c(O[C@H](C)CN(C)C)n2)ncc1-c1cnn(C)c1 | enzyme activity, inhibitor, radiometric | 1 µM | remaining activity | 91% |
| CN(C)C(=O)Cn1cc(-c2nc(C3(c4ccc(-c5cnc(N)nc5)cc4)CC3)no2)cn1 | cell-free assay, competition with immobilised ligand | 1 µM | remaining binding | 100% |
| O=C1Nc2ccc(Cl)cc2C1=Cc1cc(Cl)c(O)c(Cl)c1 | cell-free assay | 0.5 µM | remaining signal | 90.2% |
| Cc1sc(C(=O)NC2COC2)cc1-n1cc(NC(=O)Nc2c(F)cccc2Cl)cn1 | enzyme activity, inhibitor | 10 µM | remaining activity | 94.4% |
| COc1cc(/C=C/C(=O)CC(=O)/C=C/c2ccc(O)c(OC)c2)ccc1O | enzyme activity, inhibitor | 1 µM | activity vs control | 91% |
| COc1cc(-c2cc(-c3ccc(N4CCNCC4)cc3)cnc2C)cc(OC)c1OC | enzyme activity, inhibitor | 0.1 µM | inhibition | 4% |
| CCCCNc1ncc2c(-c3ccc(F)cc3)nn(C[C@H]3CC[C@H](N)CC3)c2n1 | target engagement in cells, inhibitor, chemoproteomics | 20 mM | inhibition | 56.4% |
| O=C(NCc1ncc(C(F)(F)F)cc1Cl)c1ccc2c(c1)C1(CCS(=O)(=O)CC1)[C@@H](C1CC1)N2S(=O)(=O)c1ccc(F)cc1 | cell-free assay, competition with immobilised ligand | 1 µM | remaining binding | 99% |
| COc1cc(Cl)c(C(=O)N[C@@H](CN[C@H]2CC[C@@H](N)CC2)Cc2ccc(C#N)cc2)cc1-c1ccc(CN[C@H](C)c2ccc(C)cc2)o1 | enzyme activity, inhibitor | 1 µM | remaining activity | 95% |
| O=C(O)c1cc(-c2ccc(C3CCNCC3)cc2)c2ccc(-c3ccc(C(F)(F)F)cc3)cc2c1 | cell-free assay, competition with immobilised ligand | 1 µM | remaining binding | 100% |
| Cn1cnc(Br)c1C1=CN(c2ncnc3[nH]cnc23)CCS1 | enzyme activity, inhibitor, radiometric | 50 nM | inhibition | 38.5% |
| CS(=O)(=O)N1CCCC(NC(=O)[C@H](CCC2CCCCC2)NC(=O)c2ccc(CNc3ncnc4c3nnn4-c3ccccc3)cc2)C1 (stereo partly shown) | cell-free assay, competition with immobilised ligand | 0.1 µM | remaining binding | 100% |
| C#Cc1cccc(Nc2ncnc3cc(OCCOC)c(OCCOC)cc23)c1 | cell-free assay | 0.5 µM | remaining signal | 98% |
